{"data": "Measured values of several laboratories", "note": "Lines come from different studies, so protocols differ."}
{"Compound": "CC[S+]([O-])c1nc(-c2cccc(OCc3ccccc3)c2)cc(C(F)(F)F)n1 (centres unmarked)", "tested on": "HEK-293T", "test": "cell growth or viability, ATP luminescence", "conditions": "24 h", "endpoint": "CC50", "result": "20 µM"}
{"Compound": "CCCCCCCCNCC(O)c1cc(Cl)cc2c1-c1ccc(Cl)cc1C2 (racemic)", "tested on": "HepG2", "test": "cell growth or viability", "conditions": "48 h", "endpoint": "CC50", "result": "5.9 µM"}
{"Compound": "CCOc1ccc(N(C)S(=O)(=O)c2cc(Cl)sc2C(=O)Nc2cc(Cl)cc(C(=O)O)c2)cc1OC", "test system": "male C57BL/6 mouse, brain", "conditions": "intraperitoneal, 10 mg/kg", "endpoint": "MRT(0-inf)", "result": "0.854 h"}
{"Compound": "CCN1CCN(Cc2ccc(NC(=O)c3ccc(C)c(NC(=O)c4cncc(-c5cccs5)c4)c3)cc2C(F)(F)F)CC1", "test system": "mouse, plasma", "conditions": "intraperitoneal, 20 mg/kg, single dose", "endpoint": "MRT", "result": "3.52 h"}
{"Compound": "C=CS(=O)(=O)c1ccc(Nc2nc(OCC3CCCCC3)c3nc[nH]c3n2)cc1", "test system": "male BALB/c mouse, plasma", "conditions": "intraperitoneal, 20 mg/kg, single dose", "endpoint": "MRT(0-t)", "result": "2.26 h"}
{"Compound": "CC(=O)O[C@@]12CO[C@@H]1C[C@H](O)[C@@]1(C)C(=O)[C@H](O)C3=C(C)[C@@H](OC(=O)[C@H](O)[C@@H](NC(=O)OC(C)(C)C)c4ccccc4)C[C@@](O)([C@@H](OC(=O)c4ccccc4)[C@H]21)C3(C)C", "test system": "male Kunming mouse, lung", "conditions": "oral, 20 mg/kg", "endpoint": "MRT", "result": "1.8 h"}
{"Compound": "CCCCCNC[C@H](O)c1cc(Cl)cc2c1-c1ccc(Cl)cc1C2", "tested on": "HepG2", "test": "cell growth or viability", "conditions": "48 h", "endpoint": "CC50", "result": "6.3 µM"}
{"Compound": "CCS(=O)(=O)c1nc(C)cc(-c2ccccc2)n1", "tested on": "HEK-293T", "test": "cell growth or viability, ATP luminescence", "conditions": "24 h", "endpoint": "CC50", "result": "> 60 µM"}
